# HDAC3 inh: inhibitors of human histone deacetylase 3; AID 2718; O15379; recombinant HDAC3, fluorogenic peptide/trypsin coupled, fluorescence; inhibition, % at 8.3 µM; 320,000 compounds, 0.15% hits; in the data active = inhibition above about 26%, passing the limit was not always enough; inconclusive = no clear call, values can overlap the other calls
# SENP1 FRET inh: blocks the human SENP1 SUMO protease catalytic domain; inhibition, % at 10 µM; AID 624204; recombinant SENP1 catalytic domain, CyPet-SUMO1-YPet FRET cleavage; 360,000 compounds, 0.21% hits;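 active = inhibition at least 30% at 10 µM, raw YFP signal under a set limit, fluorescence ratio 0.5 to 1.5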;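 also: 0% = enzyme with DMSO and 100% = no enzyme wells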
#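 Test system: hSENP1 catalytic domain, recombinant; Amount: 20 pM final SENP1 enzyme; Medium: Tris pH 8 buffer plus EDTA, NaCl, BME, BSA, NP40, catalase; Schedule: 50 min enzyme reaction, room temperature, light-protected; Technique: FRET fluorescence in CFP and YFP emission channels; Controls: no-enzyme wells low, DMSO-plus-enzyme wells high control.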
# AHR activator: activates the human aryl hydrocarbon receptor; P35869; AHR-responsive luciferase reporter cells, luminescence; activation, % at 5 µM; 320,000 compounds, 2.5% hits; AID 2796; in the data active = activation above about 47%;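 also: 0% = vehicle wells and 100% = reference agonist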
# Target sequence (P35869 whole entry, looked up): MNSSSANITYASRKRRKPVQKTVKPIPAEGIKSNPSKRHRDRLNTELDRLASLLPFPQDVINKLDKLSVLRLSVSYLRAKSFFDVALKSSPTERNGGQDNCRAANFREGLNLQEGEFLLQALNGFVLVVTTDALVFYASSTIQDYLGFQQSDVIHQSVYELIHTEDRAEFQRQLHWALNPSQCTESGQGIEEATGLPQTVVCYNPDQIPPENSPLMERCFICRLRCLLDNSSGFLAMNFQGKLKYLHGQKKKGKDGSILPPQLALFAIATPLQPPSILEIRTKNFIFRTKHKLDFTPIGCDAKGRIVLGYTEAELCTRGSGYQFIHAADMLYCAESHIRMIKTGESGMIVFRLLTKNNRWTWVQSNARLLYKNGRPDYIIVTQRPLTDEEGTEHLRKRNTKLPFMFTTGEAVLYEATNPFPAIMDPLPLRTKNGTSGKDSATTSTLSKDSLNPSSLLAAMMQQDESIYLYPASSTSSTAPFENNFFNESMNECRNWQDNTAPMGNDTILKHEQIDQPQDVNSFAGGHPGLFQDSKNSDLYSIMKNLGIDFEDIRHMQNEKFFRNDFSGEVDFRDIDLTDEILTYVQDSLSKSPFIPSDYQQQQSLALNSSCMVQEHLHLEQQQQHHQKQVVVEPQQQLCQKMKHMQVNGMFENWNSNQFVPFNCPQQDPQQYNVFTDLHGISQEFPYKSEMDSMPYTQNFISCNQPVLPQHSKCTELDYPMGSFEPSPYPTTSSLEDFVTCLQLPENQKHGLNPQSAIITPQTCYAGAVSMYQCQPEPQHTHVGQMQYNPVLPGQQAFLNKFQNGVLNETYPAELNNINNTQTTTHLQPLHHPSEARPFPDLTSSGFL
# PfM18AAP inh: PfM18AAP enzyme inhibition. inhibition, % at 7.35 µM. recombinant PfM18AAP, H-Glu-NHMec fluorogenic cleavage. 290,000 compounds, 1.2% hits;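 active = inhibition above the campaign mean inhibition over all tested compounds plus 3 SD, cut at about 28% in these data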;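 also: 0% = plate median of test compound wells and 100% = 2 mM ZnCl2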
# GAA850 FXN act: frataxin GAA850 promoter activation; HEK293 lucGAA850 FXN promoter luciferase reporter, 24 h; percent of 10 µM SAHA response; activation, % at 6 µM; 360,000 compounds, 0.56% hits; AID 540364;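 active = activation above the average of all compounds screened plus 3 SD, cutoff fixed separately per campaign, cut at about 7.5% in these data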;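 also: 0% = DMSO wells and 100% = 10 µM SAHA wells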
# CTSL1 counter: counter-screen for PFM18AAP inhibitors: inhibitors of F. hepatica cathepsin L1; recombinant F. hepatica cathepsin L1, Z-Leu-Arg-MCA fluorescence; inhibition, % at 5.96 µM; 300,000 compounds, 0.49% hits; AID 1906;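 active = inhibition above the mean of all tested compounds plus 3 SD, set per screening campaign, cut at about 17% in these data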;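 also: 0% = plate median of test compound wells and 100% = 1 µM Z-Phe-Ala-diazomethylketone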
# * hit, by the source's call; u = inconclusive; x = no result shown. In the library only some 4.2% were active in any assay of this set; here they are far more common.
SMILES,HDAC3 inh,SENP1 FRET inh,AHR activator,PfM18AAP inh,GAA850 FXN act,CTSL1 counter
Nc1c(C(=O)Nc2ccc(F)cc2)sc2nc(-c3ccco3)ccc12,-8,-22,72*,15,2,3
COc1ccc(Cc2nc3ccccc3[nH]c2=O)cc1,-7,1,5,0,1,-2
O=C1C=C(N2CCCCCC2)C(=O)N1c1ccc(Cl)cc1,0,17,x,-1,3,x
Cc1ccc(NC(=O)c2ccc(F)cc2F)cc1,-1,5,20,x,3,4
O=[N+]([O-])c1ccc(O)c(Nc2ncnc3ccccc23)c1,-6,8,25,5,1,0
O=C(Nc1cnc2ccccc2c1)c1cccc(-n2cnnn2)c1,2,0,59*,9,2,-3
CCOC(=O)C1(C)CCCN(C(=O)c2cccc(OC(F)(F)F)c2)C1 (centres undefined),x,-1,x,x,1,x
S=C(N/N=C/c1ccccc1Cl)Nc1ccccc1,7,1,62*,9,2,0
Oc1ccc(-c2nc3ccccc3s2)cc1,-81,-5,55*,-8,3,3
Cc1ccc2nc3c(cc(C(=O)NCc4ccco4)c(=N)n3Cc3ccco3)c(=O)n2c1,-18,-27,0,12,2,19*
COc1ccc(C)cc1Nc1n[n+](-c2ccccc2)c(-c2ccc(NC(C)=O)cc2)s1,10,4,65*,1,-2,6
Cc1ccccc1Cn1c(-c2ccc(=O)[nH]c2)nc2ccccc21,-2,-3,0,11,0,-4
Clc1ccc(-c2n[nH]c3c2Cc2ccccc2-3)cc1Cl,5,x,60*,0,x,-8
CCn1c(C)cc(/C=C2\NC(=O)N(Cc3ccccc3)C2=O)c1C,-1,-21,70*,9,1,2
N#Cc1c(NC(=S)NC(=O)c2ccccc2)sc2c1CCC2,2,4,26,8,2,2
Cc1cc(NCc2ccccn2)n2ncc(-c3ccccc3)c2n1,-2,0,74*,0,2,2
C(=C\c1nc(N2CCCCCC2)c2ccccc2n1)/c1ccccc1,4,-9,78*,1,7,1
COc1cc(C#Cc2c(-c3cncn3C)n(C)c3ccc(-c4cnc(OC)nc4)cc23)cc(OC)c1,-3,-5,51*,x,2,x
COc1ccc(NC(=S)NC(=O)Cc2ccccc2)c(OC)c1,3,1,48*,-1,2,7
CC(CCc1ccccc1)NCC(O)c1ccc(O)c(C(N)=O)c1 (centres undefined),-9,-1,2,4,-2,1
CC(C)(C)c1cc[n+](C2=C([O-])c3ccccc3C(=O)/C2=N\S(=O)(=O)c2cccs2)cc1,4,3,-10,6,-9,24*
O=C(Nc1ccc2c(c1)OCO2)c1cccs1,-2,3,88*,1,5,1
CCCn1c2ccccc2c2nnc(SCC(=O)OC)nc21,1,0,2,-4,-1,3
COc1ccc(-c2c(-c3cc(OC)cc(OC)c3)n(C)c3ccc(-c4ccc5cc[nH]c5c4)cc23)cc1,-67,-2,10,x,1,x
COc1cc(OC)cc(-c2c(-c3cccs3)c3cc(-c4ccc(C(N)=O)cc4)ccc3n2C)c1,-3,-3,1,x,2,x
SMILES,HDAC3 inh,SENP1 FRET inh,AHR activator,PfM18AAP inh,GAA850 FXN act,CTSL1 counter
NNC(=O)c1sc(-c2ccc(Cl)cc2)cc1N,-2,2,48*,8,0,-1
CCCCNS(=O)(=O)CCNCc1ccco1,x,0,x,x,0,x
CCCC(=O)Nc1ccc(C(=O)COC(=O)c2cc(C)oc2C)cc1,-1,0,-3,x,0,x
COc1ccc(Nc2nc(N)nc(SCc3nnc(C)s3)n2)cc1,-2,5,56*,0,3,0
Cc1ccc(-c2cc(C(=O)Nc3ccncc3)c3ccccc3n2)cc1,x,0,12,x,0,0
O=C(O)c1ccc(NC2=C(N3CCOCC3)C(=O)c3ccccc3C2=O)cc1,-11,-60,5,-3,2,33*
CCC(CC)C1C(C#N)=C(N)SC(N)=C1C#N,4,-24,-1,31*,-3,-3
O=C(CSc1nnc(C2CC2)n1C1CC1)c1ccc(Br)s1,5,0,4,x,2,x
CSc1ccc(C(=O)C2CCCN(C(=O)CN3CCOC3=O)C2)cc1 (centres undefined),1,1,x,-6,0,x
O=C(NCCNC(=O)c1cccs1)c1ccco1,-1,-1,7,-12,0,19*
O=C(NCc1cccc(Cl)c1)C1CCC(=O)N(CCCN2CCCC2=O)C1 (centres undefined),-6,2,2,1,3,-3
O=S(=O)(c1cc(F)ccc1F)N1CCN2CCCC2C1 (centres undefined),-9,-1,2,-7,1,1
COc1ccc(C(=O)NCc2ccc(N3CCN(C)CC3)cc2)cc1,-2,0,5,-1,0,2
O=C(Nc1nccs1)c1ccc(-c2ccc(F)c(Cl)c2)o1,-5,-2,72*,6,6,1
Cc1ccccc1C(=O)N/N=C/c1ccc(Sc2ccccn2)o1,6,-27,23,-3,3,-1
Cc1sc(NC(=O)c2c(F)cccc2F)nc1-c1ccccc1,0,0,65*,5,2,-1
C(=C\c1ccc2ccccc2n1)/c1ccccc1,3,1,41,-4,-2,-1
COc1cccc(NC(=O)c2cc([N+](=O)[O-])ccc2NC(=O)CNCC2CCCO2)c1 (centres undefined),5,1,48*,13,-1,2
S=c1[nH]nc(-c2cc(-c3ccccn3)nc3ccccc23)o1,12,40,73*,2,-1,1
COc1ccc(-c2csc(Nc3ccccc3)[n+]2CC(O)c2ccc([N+](=O)[O-])cc2)cc1 (centres undefined),10,3,47*,10,0,2
COc1ccc(C(=O)Nc2ccc(C)cn2)c(OC)c1,11,1,49*,1,-13,-2
COCc1nc2oc3ccc(F)cc3c(=O)c2cc1C(=O)OC,4,-1,x,2,7,x
CC(=O)N/C(N)=N/c1nc(=O)c2ccccc2s1,-2,2,12,0,2,0
O=C(O)C(=O)Nc1ncn[nH]1,x,2,x,x,-1,x
O=C(O)COc1ccccc1/C=N/NC(=O)c1cc2ccccc2cc1O,8,12,58*,7,2,-3
CCCCn1nnnc1SCC(=O)Nc1ccc(F)cc1,-7,2,16,-11,1,0
CCC(=O)NC1=C(Nc2ccc(N)cc2)C(=O)c2ccccc2C1=O,3,8,55*,11,8,0
